Measurements from paper PMC10099142 (ACS Omega, 2023).
Where two headings read alike, the source gives them in different places.

Key:
Assay type in all cases: cell-based
[1] = tested on: human lung adenocarcinoma (A549); assay: MTT assay, antiproliferative activity, A549
Summary of the method: (§1)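 A549 cells are grown in DMEM and MDA-MB-231 cells in MEM, both with FBS and antibiotics, at 37 °C in humidified 5% CO2, then trypsinized. Cells are seeded at 5 × 10^3 per well and grown to confluency. They are exposed to a range of test compound concentrations for 24 h or 72 h, with 5-fluorouracil as reference. Medium is removed, MTT is added for 3 h, and formazan is dissolved in DMSO. A570 is read and percentage cell death is calculated.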

[2] = tested on: human breast adenocarcinoma (MDA-MB-231); assay: MTT assay, antiproliferative activity, MDA-MB-231
Summary of the method: as §1

[3] = tested on: 3T3-L1, a fibroblast cell line; assay: Screening of toxicity in normal cell line; conditions: Mus musculus, 3T3-L1, 72 h, read-out: IC50 3T3-L1 72 h
Summary of the method: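 3T3-L1 fibroblasts are kept in DMEM with 5% FBS and antibiotics at 37 °C in humidified 5% CO2. They are seeded at 5 × 10^3 per well and grown to confluency, then treated with a range of test compound concentrations. MTT is added for 3 h after removing the medium, and formazan is dissolved in DMSO. A570 is read and percentage cell death is calculated.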

O=c1[nH]cc(F)c(=O)[nH]1 [5-fluorouracil]
IC50 ([1]; A549, 24 h, read-out: IC50 A549 24 h): 747 ± 0.13 µM
IC50 ([1]; A549, 72 h, read-out: IC50 A549 72 h): 17 ± 0.41 µM
IC50 ([2]; MDA-MB-231, 24 h, read-out: IC50 MDA-MB-231 24 h): 885 ± 0.76 µM
IC50 ([2]; MDA-MB-231, 72 h, read-out: IC50 MDA-MB-231 72 h): 29.01 ± 0.01 µM
IC50 [3]: 41.4 ± 1.05 µM
